Molecules are shown by their SMILES. Active and inactive are the calls of the source. The rule behind the calls is not given here.

Assay [1] concerns Popillia japonica. Briefly: Insecticidal activity against Popillia japonica assessed as reduction in leaf damage measured up to 63 days post treatment by laboratory bioassay. In kind it is functional, organism-based. In a few lines:
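Leaves were taken from vines treated by irrigation injection (6 June and 6 July 2007). Four uninjured leaves per treatment plot were offered to Japanese beetles in the laboratory. Leaf area removed (cm²) was measured weekly, from 4 days before the second injection to […] after it.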

Assay [2] relates to Paralobesia. The experiment in a line: Insecticidal activity against Paralobesia viteana infested grapevine assessed as reduction in clusters infested with moth by mid-season irrigation injection method (reference value: 11 +/- 1.9 %). In kind it is functional. Further details: scale not given: the % may be the effect or the level left.
Assay [3] deals with Popillia japonica. Briefly: Insecticidal activity against Popillia japonica at 500 g/kg WG assessed as moribund behaviour measured after 3 days by irrigation injection method. In kind it is functional, organism-based.
The subject of assay [4] is Popillia japonica. The experiment in a line: Insecticidal activity against Popillia japonica at 500 g/kg WG assessed as moribund behaviour measured after 10 to 19 days by irrigation injection method. In kind it is functional, organism-based.
Assay [5] has as its system Paralobesia. The experiment in a line: Insecticidal activity against Paralobesia viteana infested grapevine assessed as reduction in clusters infested with moth by early-season irrigation injection method (reference value: 34.3 +/- 4.4 %). In kind it is functional. Further details: scale not given: the % may be the effect or the level left.
Assay [6] concerns Popillia japonica. Briefly: Insecticidal activity against Popillia japonica at 500 g/kg WG assessed as reduction in leaf damage measured after 35 days by irrigation injection method (reference value: 50.97 +/- 7.2 %). In kind it is functional. Further details: scale not given: the % may be the effect or the level left.
Assay [7] relates to Popillia japonica. Briefly: Insecticidal activity against Popillia japonica at 500 g/kg WG assessed as moribund behaviour measured after 24 to 56 days by irrigation injection method. In kind it is functional, organism-based.
Assay [8] concerns Popillia japonica. The experiment in a line: Insecticidal activity against Popillia japonica at 552 g/kg SC measured after 24 days by irrigation injection method. In kind it is functional, organism-based. In outline: (§1)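 Insecticide was injected into the drip irrigation on 6 June and 6 July 2007, in seven-vine rows. Japanese beetles were counted on vines in the field at intervals after treatment. Total beetles per row were log(x+1) transformed and analysed by ANOVA with […] post hoc tests.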

The subject of assay [9] is Popillia japonica. The experiment in a line: Insecticidal activity against Popillia japonica at 552 g/kg SC assessed as moribund behaviour measured after 10 to 19 days by irrigation injection method. In kind it is functional, organism-based.
Assay [10] concerns Popillia japonica. The experiment in a line: Insecticidal activity against Popillia japonica at 552 g/kg SC assessed as moribund behaviour measured after 24 to 56 days by irrigation injection method. In kind it is functional, organism-based.
The test system of assay [11] is Popillia japonica. The experiment in a line: Insecticidal activity against Popillia japonica at 552 g/kg SC measured after 14 days by irrigation injection method. In kind it is functional, organism-based. In outline: as §1
In assay [12] the test system is Popillia japonica. The experiment in a line: Insecticidal activity against Popillia japonica at 552 g/kg SC assessed as moribund behaviour measured after 3 days by irrigation injection method. In kind it is functional, organism-based.
Assay [13] deals with Popillia japonica. The experiment in a line: Insecticidal activity against Popillia japonica at 552 g/kg SC measured after 1 to 24 days by irrigation injection method. In kind it is functional, organism-based. In a few lines: as §1
Assay [14] concerns Popillia japonica. The experiment in a line: Insecticidal activity against Popillia japonica at 552 g/kg SC assessed as reduction in leaf damage measured after 35 days by irrigation injection method (reference value: 50.97 +/- 7.2 %). Further details: scale not given: the % may be the effect or the level left. In kind it is functional.
Assay [15] concerns Popillia japonica. The experiment in a line: Insecticidal activity against Popillia japonica at 240 g/kg SC assessed as moribund behaviour measured after 24 to 56 days by irrigation injection method. In kind it is functional, organism-based.
Assay [16] deals with Popillia japonica. The experiment in a line: Insecticidal activity against Popillia japonica at 240 g/kg SC assessed as reduction in leaf damage measured after 35 days by irrigation injection method (reference value: 50.97 +/- 7.2 %). In kind it is functional. Further details: scale not given: the % may be the effect or the level left.
Assay [17] concerns Popillia japonica. Briefly: Insecticidal activity against Popillia japonica at 240 g/kg SC assessed as moribund behaviour measured after 3 days by irrigation injection method. In kind it is functional, organism-based.
For assay [18], the system named is Popillia japonica. The experiment in a line: Insecticidal activity against Popillia japonica at 240 g/kg SC assessed as moribund behaviour measured after 10 to 19 days by irrigation injection method. In kind it is functional, organism-based.
The test system of assay [19] is Popillia japonica. The experiment in a line: Insecticidal activity against Popillia japonica at 240 g/kg SC measured after 1 to 24 days by irrigation injection method. In kind it is functional, organism-based. In a few lines: as §1

Regarding `CN/C(=N\[N+](=O)[O-])NCc1cnc(Cl)s1` [CLOTHIANIDINE], the result in assay [1], in assay [3], in assay [4] and in [7] was inactive. The values for the Activity in assay [2], in assay [5] and in assay [6] were 6%, 31.7% and 48.3%, respectively.

In the case of `O=[N+]([O-])/N=C1\NCCN1Cc1ccc(Cl)nc1` [IMIDACLOPRID], the outcome in assay [8], in [1], in assay [9], in [10], in assay [11] and in assay [12] was Active. In addition, the result in assay [13] was Active. In addition, the Activity is reported as 1% in assay [2], 11.8% in [5] and 4.43% in assay [14].

`CN1COCN(Cc2cnc(Cl)s2)/C1=N\[N+](=O)[O-]` [THIAMETHOXAM]: the result in assay [1] was Active. The outcome in [15], in [17], in assay [18] and in [19] was inactive. Moreover, the Activity turned out to be 7% in assay [2], 27.67% in assay [16] and 25.3% in assay [5].

The values above are taken from ChEMBL document CHEMBL3046168, “Soil application of neonicotinoid insecticides for control of insect pests in wine grape vineyards” (2012).
